Measurements: ChEMBL document CHEMBL4765255, “Design and synthesis of Imidazo[1,2-b]pyridazine IRAK4 inhibitors for the treatment of mutant MYD88 L265P diffuse large B-cell lymphoma” (Eur J Med Chem, 2020)
One block for each molecule: values may come before it. Active and inactive are the calls of the source.

Key:
[1] = biological target: T1, Interleukin-1 receptor-associated kinase 4 (Homo sapiens, UniProt Q9NWZ3); test: Inhibition of recombinant human His-tagged full length IRAK4 expressed in baculovirus expression system using Ser/Thr07 peptide as substrate incubated for 1 hr by Z'lyte assay
T1 sequence (Q9NWZ3 whole entry): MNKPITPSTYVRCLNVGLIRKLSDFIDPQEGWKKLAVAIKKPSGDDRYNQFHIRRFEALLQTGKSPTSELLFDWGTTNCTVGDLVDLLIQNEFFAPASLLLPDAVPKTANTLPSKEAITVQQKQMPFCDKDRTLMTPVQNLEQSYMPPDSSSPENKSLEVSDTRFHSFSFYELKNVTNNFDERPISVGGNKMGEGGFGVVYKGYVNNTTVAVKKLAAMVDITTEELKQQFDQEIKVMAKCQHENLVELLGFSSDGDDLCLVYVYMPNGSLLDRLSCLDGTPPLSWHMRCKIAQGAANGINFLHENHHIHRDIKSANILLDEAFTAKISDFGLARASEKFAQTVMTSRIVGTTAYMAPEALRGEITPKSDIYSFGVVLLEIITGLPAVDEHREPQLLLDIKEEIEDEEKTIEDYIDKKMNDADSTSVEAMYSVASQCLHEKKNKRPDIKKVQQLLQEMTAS

HT = test: Cytotoxicity against human HT cells harboring MYD88 assessed as reduction in cell viability incubated for 72 hrs by CCK-8 assay; type: functional, cell-based
Ramos = test: Cytotoxicity against human Ramos cells harboring MYD88 assessed as reduction in cell viability incubated for 72 hrs by CCK-8 assay; type: functional, cell-based
TMD8 [2] = test: Cytotoxicity against human TMD8 cells harboring MYD88 L265P mutant assessed as reduction in cell viability incubated for 72 hrs by CCK-8 assay; type: functional, cell-based; conditions: TMD8, 72 h
OCI-Ly10 = test: Cytotoxicity against human OCILY10 cells harboring MYD88 L265P mutant assessed as reduction in cell viability incubated for 72 hrs by CCK-8 assay; type: functional, cell-based; conditions: OCI-Ly10, 72 h
[3] = biological target: T2, Interleukin-1 receptor-associated kinase 4 (Homo sapiens) (UniProt Q9NWZ3); test: Inhibition of IRAK4 in human OCI-LY10 cells assessed as decrease in IKKbeta phosphorylation at 0.3 to 10 uM incubated for 2 hrs by Western blot analysis; type: cell-based; conditions: OCILY10, dose 0.3-10 µM
T2 sequence (whole entry): T1 sequence (Q9NWZ3 whole entry)
How it was run: (§1)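 OCI-LY10 or TMD8 cells, about 2×10^6 per well, treated with compound or DMSO for 2 h. Cells washed twice with PBS, lysed, then Western blotted for p-IRAK4 (Thr-345/Ser-346), p-IKKβ and p-p65. Bands quantified densitometrically; significance thresholds p<0.05, 0.01, 0.001.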

[4] = biological target: T2, Interleukin-1 receptor-associated kinase 4 (Homo sapiens); test: Inhibition of IRAK4 in human TMD8 cells assessed as decrease in NF-kappaB phosphorylation at 0.3 to 10 uM incubated for 2 hrs by Western blot analysis; type: cell-based; conditions: dose 0.3-10 µM; how it was run: as §1
[5] = biological target: Receptor-type tyrosine-protein kinase FLT3 (Homo sapiens) (UniProt P36888); test: Inhibition of FLT3 (unknown origin) at 0.1 uM incubated for 1 hr by ELISA relative to control
How it was run: (§2)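 Part of a 20-kinase panel tested at 0.1 μM compound. Kinase inhibition measured by ELISA following previously described protocols.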

[6] = biological target: T2, Interleukin-1 receptor-associated kinase 4 (Homo sapiens); test: Inhibition of IRAK4 in human TMD8 cells assessed as decrease in IKKbeta phosphorylation at 0.3 to 10 uM incubated for 2 hrs by Western blot analysis; type: cell-based; conditions: dose 0.3-10 µM; how it was run: as §1
[7] = biological target: T2, Interleukin-1 receptor-associated kinase 4 (Homo sapiens); test: Inhibition of IRAK4 in human OCI-LY10 cells assessed as decrease in NF-kappaB phosphorylation at 0.3 to 10 uM incubated for 2 hrs by Western blot analysis; type: cell-based; conditions: OCILY10, dose 0.3-10 µM; how it was run: as §1
[8] = system: Receptor-type tyrosine-protein kinase FLT3 (Homo sapiens), P36888 [UNDEFINED MUTATION]; test: Inhibition of FLT3-ITD mutant (unknown origin) at 0.1 uM incubated for 1 hr by ELISA relative to control; how it was run: as §2
[9] = biological target: T2, Interleukin-1 receptor-associated kinase 4 (Homo sapiens); test: Inhibition of IRAK4 in human OCILY10 cells assessed as decrease in IRAK4 Thr345/Ser346 phosphorylation incubated for 2 hrs by Western blot analysis; type: cell-based; conditions: dose 0.3-10 µM; how it was run: as §1
TMD8 [10] = test: Cytotoxicity against human TMD8 cells harboring MYD88 L265P mutant assessed as combination index at 0.3 uM in presence of ibrutinib incubated for 72 hrs by CCK-8 assay; type: functional
How it was run: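 TMD8 cells (RPMI1640, 10% FBS, penicillin–streptomycin, 0.05 mM 2-mercaptoethanol, 37 °C, 5% CO2), seeded at 10000-12000 cells/well, exposed to ibrutinib plus IRAK4 inhibitor at varied concentrations for 72 h. Viability read by CCK-8; combination index computed with CalcuSyn, CI below 1 taken as synergy.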

[11] = biological target: T2, Interleukin-1 receptor-associated kinase 4 (Homo sapiens); test: Inhibition of IRAK4 in human TMD8 cells assessed as decrease in IRAK4 Thr345/Ser346 phosphorylation incubated for 2 hrs by Western blot analysis; type: cell-based; conditions: dose 0.3-10 µM; how it was run: as §1
[12] = biological target: Mast/stem cell growth factor receptor Kit (Homo sapiens) (UniProt P10721); test: Inhibition of c-Kit (unknown origin) at 0.1 uM incubated for 1 hr by ELISA relative to control; how it was run: as §2
Mast/stem cell growth factor receptor Kit (Homo sapiens), sequence (P10721 whole entry): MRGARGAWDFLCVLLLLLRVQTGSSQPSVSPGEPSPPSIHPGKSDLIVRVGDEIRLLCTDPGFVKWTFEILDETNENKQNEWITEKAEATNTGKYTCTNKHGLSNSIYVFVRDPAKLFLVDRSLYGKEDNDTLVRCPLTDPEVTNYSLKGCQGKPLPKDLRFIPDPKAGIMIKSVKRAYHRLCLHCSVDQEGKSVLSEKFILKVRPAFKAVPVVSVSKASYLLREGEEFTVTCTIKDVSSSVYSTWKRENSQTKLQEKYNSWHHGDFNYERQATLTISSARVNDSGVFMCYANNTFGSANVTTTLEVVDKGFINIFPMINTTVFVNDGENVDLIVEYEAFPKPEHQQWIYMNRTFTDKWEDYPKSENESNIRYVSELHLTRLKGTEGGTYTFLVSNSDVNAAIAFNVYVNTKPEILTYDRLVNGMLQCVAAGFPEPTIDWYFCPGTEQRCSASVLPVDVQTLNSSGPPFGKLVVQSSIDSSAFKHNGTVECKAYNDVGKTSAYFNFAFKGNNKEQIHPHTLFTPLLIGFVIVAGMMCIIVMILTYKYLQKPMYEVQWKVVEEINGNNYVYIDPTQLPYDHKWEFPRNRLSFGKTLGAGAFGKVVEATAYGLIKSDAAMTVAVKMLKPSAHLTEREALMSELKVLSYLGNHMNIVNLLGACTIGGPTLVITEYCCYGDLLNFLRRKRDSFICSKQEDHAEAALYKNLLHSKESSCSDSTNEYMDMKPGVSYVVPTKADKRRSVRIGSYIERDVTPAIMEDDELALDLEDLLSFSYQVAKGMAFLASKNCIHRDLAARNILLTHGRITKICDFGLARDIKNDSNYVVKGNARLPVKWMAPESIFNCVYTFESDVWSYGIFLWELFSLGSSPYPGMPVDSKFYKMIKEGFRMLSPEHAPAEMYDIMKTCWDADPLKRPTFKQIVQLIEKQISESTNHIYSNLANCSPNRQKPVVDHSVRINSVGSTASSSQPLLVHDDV

Receptor-type tyrosine-protein kinase FLT3 (Homo sapiens), sequence (P36888 whole entry): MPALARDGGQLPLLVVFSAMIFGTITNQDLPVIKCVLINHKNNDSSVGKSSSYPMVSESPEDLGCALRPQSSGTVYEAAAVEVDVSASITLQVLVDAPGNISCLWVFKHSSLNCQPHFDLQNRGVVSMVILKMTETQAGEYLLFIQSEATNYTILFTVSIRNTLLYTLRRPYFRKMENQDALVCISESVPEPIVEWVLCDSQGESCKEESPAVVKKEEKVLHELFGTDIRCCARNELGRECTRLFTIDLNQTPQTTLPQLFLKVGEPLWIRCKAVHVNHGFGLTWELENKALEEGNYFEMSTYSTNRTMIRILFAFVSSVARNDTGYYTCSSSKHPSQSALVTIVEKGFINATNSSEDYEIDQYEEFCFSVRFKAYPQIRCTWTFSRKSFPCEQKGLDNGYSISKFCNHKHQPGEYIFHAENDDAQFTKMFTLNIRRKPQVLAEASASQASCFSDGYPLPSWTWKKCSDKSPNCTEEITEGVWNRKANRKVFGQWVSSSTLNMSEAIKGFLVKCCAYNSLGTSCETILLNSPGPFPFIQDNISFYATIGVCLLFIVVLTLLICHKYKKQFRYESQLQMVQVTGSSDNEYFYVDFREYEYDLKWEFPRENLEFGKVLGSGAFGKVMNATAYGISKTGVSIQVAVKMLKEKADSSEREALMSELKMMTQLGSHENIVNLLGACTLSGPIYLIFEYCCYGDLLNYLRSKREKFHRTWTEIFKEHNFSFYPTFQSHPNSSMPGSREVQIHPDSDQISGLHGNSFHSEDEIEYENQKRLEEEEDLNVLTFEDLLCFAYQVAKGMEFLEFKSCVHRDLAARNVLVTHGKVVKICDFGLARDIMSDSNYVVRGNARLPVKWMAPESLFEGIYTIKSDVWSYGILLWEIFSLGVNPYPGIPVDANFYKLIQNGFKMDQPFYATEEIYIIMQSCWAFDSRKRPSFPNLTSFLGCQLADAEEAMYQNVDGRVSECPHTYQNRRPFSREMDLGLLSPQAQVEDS
Receptor-type tyrosine-protein kinase FLT3 (Homo sapiens), P36888 [UNDEFINED MUTATION], sequence (P36888 whole entry, looked up, change not shown): as the sequence (P36888 whole entry) above

IC50 [1]: 0.0803 µM
SMILES: Cn1cc(NC(=O)c2cnc3ccc(N4CCC(N)CC4)nn23)c(C(F)F)n1

IC50 [1]: > 1 µM
SMILES: CN(c1ccc2ncc(C(=O)Nc3cn(C)nc3C(F)F)n2n1)[C@@H]1CCCNC1

SMILES: Cn1cc(NC(=O)c2cnc3ccc(N[C@@H]4CCCNC4)nn23)c(C#N)n1
IC50 (HT): > 50 µM
IC50 (Ramos): 28.8 µM
IC50 (TMD8 [2]): 14.8 µM
IC50 (OCI-Ly10): 5.8 µM
IC50 [1]: 0.0408 µM

IC50 [1]: 0.0125 µM
SMILES: Cn1cc(NC(=O)c2cnc3ccc(N[C@@H]4CCCNC4)nn23)c(C(N)=O)n1

IC50 [1]: 0.0655 µM
SMILES: Cn1cc(NC(=O)c2cnc3ccc(N4CCNCC4)nn23)c(C(F)F)n1

SMILES: Cn1cc(NC(=O)c2cnc3ccc(N[C@@H]4CCCNC4)nn23)c(C(F)(F)F)n1
IC50 (HT): > 50 µM
IC50 (Ramos): > 50 µM
IC50 (TMD8 [2]): 5.9 µM
IC50 (OCI-Ly10): 2.8 µM
IC50 [1]: 0.0235 µM

SMILES: Cn1cc(NC(=O)c2cnn3ccc(N4CCC[C@@H](N)C4)nc23)c(C(F)F)n1
IC50 (HT): 29.2 µM
IC50 (Ramos): 19 µM
IC50 (TMD8 [2]): 7.3 µM
IC50 (OCI-Ly10): 5.5 µM
IC50 [1]: 0.0093 µM

SMILES: O=C(Nc1cn(C2CCOCC2)nc1C(F)(F)F)c1cnc2ccc(N[C@@H]3CCCNC3)nn12
IC50 (HT): > 50 µM
IC50 (Ramos): > 50 µM
IC50 (TMD8 [2]): 11.1 µM
IC50 (OCI-Ly10): 10.5 µM
IC50 [1]: 0.0497 µM

SMILES: Cn1cc(NC(=O)c2ncn3ccc(N4CCC[C@@H](N)C4)nc23)c(C(F)F)n1
IC50 (HT): > 50 µM
IC50 (Ramos): > 50 µM
IC50 (TMD8 [2]): > 50 µM
IC50 (OCI-Ly10): > 50 µM
IC50 [1]: > 1 µM

IC50 [1]: > 1 µM
SMILES: Cc1nn(C)cc1NC(=O)c1cnc2ccc(N[C@@H]3CCCNC3)nn12

SMILES: Cn1cc(NC(=O)c2cnc3ccc(NCCN)nn23)c(C(F)F)n1
IC50 (HT): > 50 µM
IC50 (Ramos): > 50 µM
IC50 (TMD8 [2]): 17.7 µM
IC50 (OCI-Ly10): 8.8 µM
IC50 [1]: 0.0175 µM

IC50 [1]: > 1 µM
SMILES: Cc1nn2ccc(N[C@@H]3CCCNC3)nc2c1C(=O)Nc1cn(C)nc1C(F)F

SMILES: CCn1cc(NC(=O)c2cnc3ccc(N[C@@H]4CCCNC4)nn23)c(C(F)(F)F)n1
IC50 (HT): > 50 µM
IC50 (Ramos): > 50 µM
IC50 (TMD8 [2]): 6.1 µM
IC50 (OCI-Ly10): 3.6 µM
IC50 [1]: 0.0323 µM

IC50 [1]: > 1 µM
SMILES: Cn1cc(NC(=O)c2cnc3ccc(N4CC[C@@H](N)C4)nn23)c(C(F)F)n1

SMILES: Cn1cc(NC(=O)c2cnc3ccc(N[C@H]4CCCNC4)nn23)c(C(F)F)n1
IC50 (HT): > 50 µM
IC50 (Ramos): > 50 µM
IC50 (TMD8 [2]): 22.3 µM
IC50 (OCI-Ly10): 22.3 µM
IC50 [1]: 0.0362 µM

IC50 [1]: 0.0522 µM
SMILES: O=C(Nc1cn(C2CCNCC2)nc1C(F)(F)F)c1cnc2ccc(N[C@@H]3CCCNC3)nn12

SMILES: Cn1cc(NC(=O)c2cnc3ccc(N[C@@H]4CCCNC4)nn23)c(C(F)F)n1
IC50 (HT): 40.1 µM
inhibition [3]: Active
inhibition [4]: Active
IC50 (Ramos): 11.4 µM
IC50 (TMD8 [2]): 1.2 µM
inhibition [5]: > 50%
inhibition [6]: Active
inhibition [7]: Active
IC50 (OCI-Ly10): 0.7 µM
inhibition [8]: > 50%
inhibition [9]: Dose-dependent effect
IC50 [1]: 0.0013 µM
CI (TMD8 [10]): 0.13
inhibition [11]: Dose-dependent effect
inhibition [12]: > 50%

IC50 [1]: 0.077 µM
SMILES: CC(C)n1cc(NC(=O)c2cnc3ccc(N[C@@H]4CCCNC4)nn23)c(C(F)(F)F)n1

SMILES: Cn1cc(NC(=O)c2cnc3ccc(N[C@@H]4CCNC4)nn23)c(C(F)F)n1
IC50 (HT): > 50 µM
IC50 (Ramos): 45 µM
IC50 (TMD8 [2]): 8.3 µM
IC50 (OCI-Ly10): 3.6 µM
IC50 [1]: 0.0077 µM

IC50 [1]: > 1 µM
SMILES: Cc1nc2ccc(N[C@@H]3CCCNC3)nn2c1C(=O)Nc1cn(C)nc1C(F)F

SMILES: Cn1cc(NC(=O)c2cnc3ccc(N[C@@H]4CCCCNC4)nn23)c(C(F)F)n1
IC50 (HT): 35.9 µM
IC50 (Ramos): 7.2 µM
IC50 (TMD8 [2]): 1.2 µM
IC50 (OCI-Ly10): 0.8 µM
IC50 [1]: 0.009 µM

SMILES: Cn1cc(NC(=O)c2cnc3ccc(N4CCC[C@@H](N)C4)nn23)c(C(F)F)n1
IC50 (HT): 41.7 µM
IC50 (Ramos): 44.3 µM
IC50 (TMD8 [2]): 17.8 µM
IC50 (OCI-Ly10): 10.7 µM
IC50 [1]: 0.0087 µM
